Screening data deposited in PubChem BioAssay by several laboratories.
HDAC3 inhib = HDAC3 deacetylase inhibitors, primary screen, biochemical, fluorescence, cell-free homogeneous | Histone deacetylase 3 (Homo sapiens), O15379 | inhibition, % at 8.3 µM | recombinant HDAC3, fluorogenic peptide/trypsin coupled | AID 2718, 2010 | 320,000 compounds, 0.15% hits; in the data active means inhibition above about 26%, passing the limit was not always enough; inconclusive means no clear call, values can overlap the other calls
HKDC1 inh = HKDC1 hexokinase inhibitors, primary screen, biochemical, fluorescence, uHTS; Q2TB90; recombinant HKDC1, G6PDH/diaphorase resazurin coupled fluorescence; 340,000 compounds, 0.16% hits; inhibition, % at 20 µM;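 active means inhibition above about 35% when tested at 20 µM, limit read from the data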
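Incubation: 90 min at room temperature in dark / Material: recombinant HKDC1 (HK5) hexokinase enzyme, produced in-house / Quantity: enzyme 5 µg/mL final / Compound: one dose of 20 µM, 1% DMSO / Reagent: glucose and ATP substrates / Buffer or medium: Tris pH 8.0 buffer with MgCl2, Tween-20, BSA, BME / Technique: resorufin fluorescence at 613 nm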
Bfl-1 A1 inh = caspase 3/7 activation in MEF A1-2A-BIM cells, primary screen, A1 inhibitor project, cell-based, luminescence, HTS. AID 2462, 2010. caspase activation, % (no concentration beside the values). 330,000 compounds, 0.066% hits. Caspase-Glo 3/7 luminescence, 3 h; percent of clofoctol response, vehicle zero;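 active means over half of replicate activation scores above 10%, or exactly half above 10 with the replicate mean above 10; inconclusive means replicate mean below 10 yet half the replicates above 10; inactive means over half of replicates below 10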
ATG4B inh = ATG4B protease inhibitors, primary screen, biochemical, fluorescence, uHTS; Cysteine protease ATG4B (Homo sapiens), Q9Y4P1; ATG4B cleavage of LC3-PLA2, NBD-HPC fluorescence, 1 h; inhibition, % at 8.33 µM; 340,000 compounds, 0.51% hits; AID 504462, 2011; in the data active means inhibition above about 40%
AI-2 QS mod = Vibrio harveyi AI-2 quorum sensing modulators, primary screen, JMH597 strain, luminescence/OD600 ratio; 300,000 compounds, 0.4% hits; activity change, % at 7.5 µM; Vibrio harveyi JMH597 AI-2 luminescence/OD600 ratio, 9 h; hits give low values; strain lacks LuxN and CqsS sensors; 0 = neutral-control median; AID 2094, 2009; in the data active means activity change below about -75%, passing the limit was not always enough; inconclusive means no clear call, values can overlap the other calls;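 further: luminescence divided by OD600 gain over 9 h not by final OD600 alone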
LANA-H2A inh = blockers of LANA interaction with H2A/H2B – biochemical, FP readout, HTS, primary screen; cell-free LANA-H2A/H2B peptide, fluorescence polarization; inhibition, % (concentration not given with the values); 320,000 compounds, 0.6% hits; in the data active means inhibition mostly above about 10%, no sharp cut-off; inactive means mostly below about 6.7%
Hits are given with their value; - = inactive; ? = inconclusive; . = no result given; + = active, no number. Shown are actives, neighbours in structure and some others; about 1.8% of the full set was active somewhere.

SMILES | HDAC3 inhib | HKDC1 inh | Bfl-1 A1 inh | ATG4B inh | AI-2 QS mod | LANA-H2A inh
CCOc1ccccc1C(=O)N[C@H](C(=O)OCC(=O)Nc1nnc(-c2ccccc2)o1)C(C)C | . | - | . | - | . | .
CCCCCCn1c(=O)[nH]c2nc3cc(N)ccc3nc2c1=O | - | - | - | - | - | 41.6
Cc1cc(C)c(C#N)c(SCC(=O)Nc2c(C)n(C)n(-c3ccccc3)c2=O)n1 | - | - | - | - | . | -
c1ccc(CCCc2nc(-c3cccnc3)no2)cc1 | - | - | - | - | - | -
CCNc1nc(NCC)nc(N/N=C/c2ccc(N(C)C)cc2)n1 | - | - | - | - | - | 65
CC(C)NC(=O)CSc1ccccc1C(=O)N1CCN(S(=O)(=O)/C=C/c2ccccc2)CC1 | - | - | - | - | . | 17
O=C(OC1CCOC1=O)C1CCN(S(=O)(=O)c2ccccc2)CC1 (stereo not given) | - | - | - | - | . | -
COc1cc(/C=C2\SC(=O)N(CCNC(=O)c3sc4cc(F)ccc4c3Cl)C2=O)cc(OC)c1OC | - | - | - | - | - | 15
S=C(NCc1ccco1)Nc1cc(-c2ccccc2)[nH]n1 | - | - | - | - | -81 | -
COc1cccc(C(=O)Nc2ccc(NC(C)=O)cc2)c1 | - | - | - | - | - | 41
COc1ccccc1-c1cc(C(F)(F)F)nc(S(=O)(=O)CCCC(=O)N2CCOCC2)n1 | - | - | 6.1 | - | - | -
CC(=O)c1ccc(NC(=O)C2CC(c3ccc(F)cc3)=NO2)cc1 (stereo not given) | - | - | - | - | - | -
CC(OC(=O)Cn1c(C(F)(F)F)nc2ccccc21)C(=O)N1CCCc2ccccc21 (stereo not given) | - | - | - | - | . | 25.8
COc1cccc(NC(=O)COC(=O)c2sccc2C)c1 | - | - | - | - | . | -
CC1CCCC(C)N1C(=O)c1cc2ncc(CCCl)cn2n1 (stereo not given) | - | - | - | - | - | 13
COc1cc(CNCCc2ccccc2)ccc1OCC(N)=O | - | - | - | - | - | 20
CCC(=O)c1ccc(OCC(=O)OCC(=O)N2c3ccccc3CC2C)cc1 (stereo not given) | - | - | - | - | - | -
COc1cccc(C(=O)Nc2nnc(C3CCCO3)s2)c1 (stereo not given) | - | - | - | - | -78 | -
O=C(NC1CC1)C1CC(=O)N(c2ccc(F)cc2)C1 (stereo not given) | - | - | - | - | - | -
COc1ccc(NC(=O)CSc2nc3cccnc3n2C)cc1 | - | - | - | - | - | 38
COc1cc(OC)cc(C(C)=O)c1 | - | - | - | - | - | 20
Cc1ccccc1-c1nnc(SCC(=O)Nc2ccc3c(c2)OCCO3)n1N | - | - | - | - | - | -
Nn1cc(-c2ccccc2)nc1SCC(=O)Nc1ccc(S(N)(=O)=O)cc1 | . | - | - | - | - | -
COc1ccc(S(=O)(=O)n2nc(OC(=O)c3cccs3)cc2NC(=O)c2cccs2)cc1 | 46 | - | - | - | - | -
CN(Cc1ccccc1)C(=O)COC(=O)C12CC3CC(CC(Br)(C3)C1)C2 | - | - | - | - | . | -
SMILES | HDAC3 inhib | HKDC1 inh | Bfl-1 A1 inh | ATG4B inh | AI-2 QS mod | LANA-H2A inh
CCOc1ccc(NC(=O)C(c2ccccn2)N(C(=O)CCl)c2ccc(F)cc2)cc1 (stereo not given) | - | - | - | - | - | 33
Nc1nc(-c2ccc3c(c2)CCCC3)c(CC(=O)O)s1 | - | - | - | - | - | -
CCOc1cc(/C=C2/C(=N)N3C=CSC3=NC2=O)ccc1OCCCOc1ccccc1C | - | - | 41 | - | - | -
O=C(O)c1ccc(NCc2ccc3c(c2)OCO3)cc1 | ? | - | - | - | -92 | -
COc1ccc(-n2c(=S)[nH]c3cc(C(=O)Nc4cccc(C)c4)ccc3c2=O)cc1 | - | - | - | - | - | -
COc1ccc(CN(C)CC(=O)Nc2sc3c(c2C#N)CCC3)c(OC)c1 | ? | - | - | - | - | -
Cc1c(Cl)c([N+](=O)[O-])nn1CCCC(=O)Nc1cccc(O)c1 | - | - | - | - | - | -
Nc1nc(-c2ccc(Br)cc2)cs1 | - | - | - | - | - | -
COc1ccccc1-c1nnc(SCC(=O)Nc2oc(C)c3c(C)n[nH]c(=O)c23)n1C | - | - | - | - | - | -
